In ChEMBL document CHEMBL1133513, “Synthesis and biological activity of novel 5-fluoro-2'-deoxyuridine phosphoramidate prodrugs” (J Med Chem, 2000):

Experiments:
Assay type in all cases: functional, cell-based
L1210 [1] = assay: Growth inhibition in L1210 mouse Leukemia cells for a treatment time of 48 hr; details: L1210, 48 h
Method in brief: (§1)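 L1210 cells in exponential growth, 3–6 × 10^4/mL in Fischer's medium with 10% horse serum, 1% glutamine, 1% antibiotic–antimycotic. Drug added from ethanol dilutions (50 μL per 10 mL), exposure 2, 8, 24 or 48 h. Cells then spun down, resuspended in drug-free medium, counted 48 h after treatment start. IC50 read from percent-of-control count versus concentration plots.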

L1210 [2] = assay: Growth inhibition in L1210 mouse Leukemia cells for a treatment time of 2 hr; details: L1210, 2 h; method in brief: as §1
L1210 [3] = assay: Growth inhibition in L1210 mouse Leukemia cells for a treatment time of 24 hr; details: L1210, 24 h; method in brief: as §1
L1210 [4] = assay: Growth inhibition in L1210 mouse Leukemia cells for a treatment time of 8 hr; details: L1210, 8 h; method in brief: as §1

Compound	IC50 (L1210 [1]) [µM]	IC50 (L1210 [2]) [µM]	IC50 (L1210 [3]) [µM]	IC50 (L1210 [4]) [µM]
O=c1[nH]cc(F)c(=O)[nH]1 [FLUOROURACIL]	0.125	–	–	–
CN(CCBr)P(=O)(NCC1OC(n2cc(F)c(=O)[nH]c2=O)CC1O)OCc1ccc([N+](=O)[O-])o1 (stereo not given)	0.034	1.1	0.108	0.504
